# Measurements taken from ChEMBL document CHEMBL3734737, “Synthesis and Evaluation of a Radioiodinated Tracer with Specificity for Poly(ADP-ribose) Polymerase-1 (PARP-1) in Vivo” (J Med Chem, 2015).
# What was measured:
# [1] = Octanol-water partition coefficient, log P of the compound at 0.5 to 1.5 mg/ml by HPLC method; type: physicochemical
# Outline: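 Samples of 0.5–1.5 mg/mL in MeCN/PBS were run in triplicate on reverse-phase C18 HPLC. The gradient was PBS/MeCN at 1.0 mL/min, with PBS at pH 4.0, 7.4 and 10.0. Retention times were calibrated against seven standards of known chromatographic hydrophobicity index (CHI) to give non-ionized CHI, from which log P was derived.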
# albumin = albumin (Homo sapiens, UniProt P02768); assay: Protein binding to human serum albumin at 0.5 to 1.5 mg/ml by HPLC method; type: ADME; conditions: read-out: PPB (converted)
# [2] = target: Poly [ADP-ribose] polymerase 1 (Homo sapiens, UniProt P09874); assay: Inhibition of PARP1 (unknown origin) incubated for 10 mins using biotinylated NAD+ and activated DNA by colorimetric assay
# Brain = assay: Drug level in brain of human U87MG-Luc2 cells xenografted CD1 mouse at 0.8 to 1.1 MBq, iv after 30 mins by gamma counting method; type: ADME, organism-based; conditions: in vivo, 0.5 h
# Outline: (§1)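 Female 7–11 week CD1 nude mice carrying subcutaneous U87MG-Luc2 flank xenografts (5×10^6 cells; used 21–30 days post-implant) got a tail-vein bolus of 0.8–1.1 MBq [123I]-tracer in 10% EtOH/0.9% saline. They were killed by CO2 at 30 min (n=3). Tissues were fixed in formaldehyde, weighed and gamma counted. Background was subtracted and %ID/g was derived from a dose-stock control.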
# [3] = Drug level in solid feces of human U87MG-Luc2 cells xenografted CD1 mouse at 0.8 to 1.1 MBq, iv after 30 mins by gamma counting method; type: ADME, organism-based; conditions: in vivo, 0.5 h, TDE = time-dependent effect; outline: as §1
# Liver = assay: Drug level in liver of human U87MG-Luc2 cells xenografted CD1 mouse at 0.8 to 1.1 MBq, iv after 30 mins by gamma counting method; type: ADME, organism-based; conditions: in vivo, 0.5 h; outline: as §1
# [4] = Drug level in small bowel matter of human U87MG-Luc2 cells xenografted CD1 mouse at 0.8 to 1.1 MBq, iv after 30 mins by gamma counting method; type: ADME, organism-based; conditions: in vivo, 0.5 h; outline: as §1
# [5] = Metabolic stability in black-6 mouse plasma assessed as residual compound level at 250 uM incubated for 20 hrs by LC-MS method; type: ADME, cell-free; conditions: read-out: Stability
# Outline: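 Plasma was taken from EDTA-treated female black-6 mouse blood. Compound (10 μL of 250 μM stock into 50 μL plasma; DMSO <1%) was held at room temperature for 0 or 20 h. It was MeOH-precipitated and measured by LC-MS (SIM) against an internal standard, as % parent relative to a no-plasma control. Three experiments, ± SD.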
# [6] = Intrinisc clerarance in human liver microsomes assessed as residual compound level at 60 uM preincubated for 10 mins followed by NADPH addition in KH2PO4 at pH 7.4 by LC-MS method; type: ADME; conditions: read-out: CLH
# Sequence of albumin (P02768 whole entry): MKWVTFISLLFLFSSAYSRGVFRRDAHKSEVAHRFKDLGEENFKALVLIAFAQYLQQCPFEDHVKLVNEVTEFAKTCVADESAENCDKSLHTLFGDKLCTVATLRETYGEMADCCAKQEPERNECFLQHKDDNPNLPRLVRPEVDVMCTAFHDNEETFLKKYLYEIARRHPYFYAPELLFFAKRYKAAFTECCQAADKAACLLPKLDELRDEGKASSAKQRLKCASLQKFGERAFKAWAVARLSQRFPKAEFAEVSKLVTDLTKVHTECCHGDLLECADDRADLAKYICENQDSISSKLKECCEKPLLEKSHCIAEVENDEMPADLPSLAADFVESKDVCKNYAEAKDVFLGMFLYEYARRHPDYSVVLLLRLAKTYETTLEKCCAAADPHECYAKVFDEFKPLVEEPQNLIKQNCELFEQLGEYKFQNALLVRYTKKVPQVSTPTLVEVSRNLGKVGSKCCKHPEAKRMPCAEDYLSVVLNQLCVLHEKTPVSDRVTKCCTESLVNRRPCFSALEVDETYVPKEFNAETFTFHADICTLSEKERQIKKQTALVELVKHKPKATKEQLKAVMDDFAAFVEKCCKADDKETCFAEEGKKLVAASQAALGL
# Sequence of Poly [ADP-ribose] polymerase 1 (P09874 whole entry): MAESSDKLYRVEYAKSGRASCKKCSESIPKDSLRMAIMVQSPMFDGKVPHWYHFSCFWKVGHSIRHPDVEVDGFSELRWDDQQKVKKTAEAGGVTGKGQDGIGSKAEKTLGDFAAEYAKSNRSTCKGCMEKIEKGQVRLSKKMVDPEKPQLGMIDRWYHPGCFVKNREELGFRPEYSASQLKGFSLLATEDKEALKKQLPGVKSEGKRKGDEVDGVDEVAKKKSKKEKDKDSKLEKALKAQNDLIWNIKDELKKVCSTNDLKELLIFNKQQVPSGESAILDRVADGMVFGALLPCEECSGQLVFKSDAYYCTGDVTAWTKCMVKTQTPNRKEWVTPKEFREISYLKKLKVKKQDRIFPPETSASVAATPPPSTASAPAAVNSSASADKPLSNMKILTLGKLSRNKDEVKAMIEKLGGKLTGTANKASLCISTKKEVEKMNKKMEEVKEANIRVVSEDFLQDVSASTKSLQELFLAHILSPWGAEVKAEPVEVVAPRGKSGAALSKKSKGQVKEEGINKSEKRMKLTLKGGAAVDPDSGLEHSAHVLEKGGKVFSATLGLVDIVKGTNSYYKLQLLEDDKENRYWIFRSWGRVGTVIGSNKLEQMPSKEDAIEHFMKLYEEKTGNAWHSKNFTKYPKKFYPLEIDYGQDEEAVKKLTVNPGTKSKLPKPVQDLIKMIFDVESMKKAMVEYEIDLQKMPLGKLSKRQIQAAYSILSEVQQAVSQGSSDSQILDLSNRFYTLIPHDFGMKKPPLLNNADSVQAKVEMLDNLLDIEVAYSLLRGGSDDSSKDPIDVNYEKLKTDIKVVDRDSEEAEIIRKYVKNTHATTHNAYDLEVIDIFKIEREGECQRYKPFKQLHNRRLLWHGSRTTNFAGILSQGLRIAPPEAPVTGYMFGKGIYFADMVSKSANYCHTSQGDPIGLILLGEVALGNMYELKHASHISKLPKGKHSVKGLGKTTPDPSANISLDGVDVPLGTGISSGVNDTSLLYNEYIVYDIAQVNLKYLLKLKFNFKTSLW
Structure (SMILES),logP [1],fraction unbound (albumin),IC50 [2] [nM],other results
COc1ccc(C(=O)N2CCN(C(=O)c3cc(Cc4n[nH]c(=O)c5ccccc45)ccc3F)CC2)cc1I,2.95,0.035,17.6,
O=C(COc1ccc(I)cc1)N1CCN(C(=O)c2cc(Cc3n[nH]c(=O)c4ccccc34)ccc2F)CC1,3.25,0.019,3,
O=C(c1ccc([123I])cc1)N1CCN(C(=O)c2cc(Cc3n[nH]c(=O)c4ccccc34)ccc2F)CC1,,,,Drug uptake (Brain): Not Active; Drug uptake [3]: tde; Drug uptake (Liver): Active; Drug uptake [4]: Active
O=C(Cc1cccc(I)c1)N1CCN(C(=O)c2cc(Cc3n[nH]c(=O)c4ccccc34)ccc2F)CC1,3.13,0.025,5.8,
Cc1ccc(C(=O)N2CCN(C(=O)c3cc(Cc4n[nH]c(=O)c5ccccc45)ccc3F)CC2)cc1I,3.23,0.024,16.9,
O=C(c1ccc(I)cc1)N1CCN(C(=O)c2cc(Cc3n[nH]c(=O)c4ccccc34)ccc2F)CC1,3,0.038,,"remaining at 20 h, 250 µM [5]: 98%; microsomal CLint at 60 µM [6]: 85 µL/min/mg"
O=C(c1cccc(I)c1)N1CCN(C(=O)c2cc(Cc3n[nH]c(=O)c4ccccc34)ccc2F)CC1,2.97,0.039,,
O=C(c1cc(Cc2n[nH]c(=O)c3ccccc23)ccc1F)N1CCN(S(=O)(=O)c2ccc(I)cc2)CC1,> 3.25,0.016,22.6,
O=C1CN=C(c2ccccn2)c2cc(Br)ccc2N1 [BROMAZEPAM],,0.4,,
CCCC1O[C@@H]2C[C@H]3[C@@H]4CCC5=CC(=O)C=C[C@]5(C)[C@H]4[C@@H](O)C[C@]3(C)[C@]2(C(=O)CO)O1 (some centres not stated) [BUDESONIDE],,0.12,,
NC(=O)N1c2ccccc2C=Cc2ccccc21 [CARBAMAZEPINE],,0.25,,
COC(=O)C1=C(C)NC(C)=C(C(=O)OCCN(C)Cc2ccccc2)C1c1cccc([N+](=O)[O-])c1 (configuration not stated) [NICARDIPINE],,0.05,,
CNC(=C[N+](=O)[O-])NCCSCc1csc(CN(C)C)n1 [NIZATIDINE],,0.65,,
O=C(c1cc(Cc2n[nH]c(=O)c3ccccc23)ccc1F)N1CCN(C(=O)C2CC2)CC1 [OLAPARIB],1.95,,,microsomal CLint at 60 µM [6]: 29 µL/min/mg
